Laboratory results taken from paper PMC5346068 (ACS infectious diseases, 2017).
Converted amounts (≈) assume the structure as drawn. “Also recorded” adds a separate entry of the source.

Columns and labels:
[1] = tested on: T. brucei; assay: T. brucei in vitro growth inhibition; format: cell-based; conditions: Trypanosoma brucei, read-out: T. brucei EC50
[2] = MRC5-SV2 human lung cell toxicity; format: cell-based; conditions: MRC5-SV2 human lung cells
[3] = Aqueous solubility; format: physicochemical
[4] = Human plasma protein binding; format: in vitro ADME
[5] = Human liver microsome clearance; format: in vitro ADME; conditions: liver microsomes
[6] = Rat hepatocyte clearance; format: in vitro ADME; conditions: rat hepatocytes
[7] = logD 7.4; format: physicochemical; conditions: pH 7.4
[8] = Mouse plasma and brain pharmacokinetics; format: in vivo, female BALB/c mice; conditions: female, BALB/c, brain, ip, 10 mg/kg
Outline: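 Female BALB/c mice received a single intraperitoneal 10 mg/kg dose of test compound. Drug levels were measured in plasma and brain, and the brain-to-plasma ratio and brain concentration were taken at the 24 h time point.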

[9] = tested on: T. b. brucei (GVR 35 strain); assay: Murine CNS infection model; format: in vivo, mouse; conditions: tail blood; for mice with no detectable parasitemia, day 28: 1 at 20 mg/kg/day days 21-25, Berenil single 40 mg/kg day 21
Outline: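 Mice were infected on day 0 with T. b. brucei GVR 35, in two groups of 5, and checked for parasitemia on day 14. The control group got a single 40 mg/kg Berenil dose on day 21, then vehicle (DMSO in PBS) on days 22–25. The treated group got test compound at 20 mg/kg/day on days 21–25 and again on days 28–32. Tail blood was examined on days 14, 28, 35, 39 and 43.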

[10] = target: T1, T. brucei MetRS (Trypanosoma brucei brucei, UniProt Q38C91); assay: T. brucei MetRS inhibition assay; format: biochemical
T1 sequence (Q38C91 1-773): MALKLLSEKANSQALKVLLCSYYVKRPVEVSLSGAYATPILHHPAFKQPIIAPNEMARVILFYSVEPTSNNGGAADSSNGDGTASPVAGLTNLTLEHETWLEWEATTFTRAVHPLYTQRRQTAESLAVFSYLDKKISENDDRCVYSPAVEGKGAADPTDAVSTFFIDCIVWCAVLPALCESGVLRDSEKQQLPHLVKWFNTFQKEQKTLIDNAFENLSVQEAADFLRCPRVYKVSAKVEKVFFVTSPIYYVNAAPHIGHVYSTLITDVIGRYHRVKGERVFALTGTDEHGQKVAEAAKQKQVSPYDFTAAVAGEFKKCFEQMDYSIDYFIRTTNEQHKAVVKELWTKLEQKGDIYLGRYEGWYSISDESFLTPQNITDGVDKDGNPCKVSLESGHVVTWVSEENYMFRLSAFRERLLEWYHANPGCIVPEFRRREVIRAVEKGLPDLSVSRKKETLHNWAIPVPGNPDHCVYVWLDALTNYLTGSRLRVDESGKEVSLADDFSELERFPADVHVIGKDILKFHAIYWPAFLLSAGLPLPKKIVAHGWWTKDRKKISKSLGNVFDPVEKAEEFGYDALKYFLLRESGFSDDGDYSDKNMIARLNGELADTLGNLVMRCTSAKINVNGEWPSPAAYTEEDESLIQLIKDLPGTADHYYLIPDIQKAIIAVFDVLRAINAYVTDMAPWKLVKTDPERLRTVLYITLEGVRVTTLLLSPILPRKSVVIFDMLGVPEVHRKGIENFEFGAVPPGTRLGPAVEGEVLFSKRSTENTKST

[11] = tested on: wild-type T. brucei; assay: Wild-type T. brucei growth inhibition assay; format: cell-based; conditions: Trypanosoma brucei, read-out: WT EC50
[12] = tested on: 1433-resistant T. brucei; assay: microbe, parasite or virus in culture; format: cell-based, Trypanosoma brucei; conditions: for EC50: Trypanosoma brucei, read-out: 1433 resistant EC50; for 1433 resistant EC50 / WT EC50: fold shift resistant vs wild-type
[13] = tested on: T. brucei rhodesiense; conditions: T. brucei rhodesiense mouse model of HAT; cited from earlier work

SMILES: OCCn1c(CNCCCNc2nc3ccccc3[nH]2)cc2c(Cl)cc(Cl)cc21 [Compound 1, 2-(2-(((3-((1H–Benzo[d]imidazol-2-yl)amino)propyl)amino)methyl)-4,6-dichloro-1H–indol-1-yl)ethan-1-ol]
- EC50 [1]: 0.96 nM
- EC50 [2]: 12000 nM
- solubility [3]: 6.33 µM (≈ 2.74 µg/mL)
- fraction unbound [4]: < 0.001
- microsomal CLint [5]: 24 µL/min/mg
- Rat Hepatocyte Clint [6]: 24.9 µL/min/10^6
- logD [7]: 4
- concentration at 24 h [8]: 31.6 ng/g
- mice with no detectable parasitemia, day 28 [9]: 3/5
- parasitemia, day 39 [9]: full relapse of parasites in the blood
- IC50 [10]: < 25 nM
- EC50 [11]: 0.13 ± 0.01 nM
- EC50 [12]: 14 ± 1 nM
- 1433 resistant EC50 / WT EC50 [12]: 108
- efficacy in bloodstream infection mouse model [13]: cured a bloodstream infection

SMILES: CC(=O)NCC(=O)O.CC(=O)NCC(=O)O.N=C(N)c1ccc(N=NNc2ccc(C(=N)N)cc2)cc1 [Berenil]
- mice with no detectable parasitemia, day 28 [9]: no detectable levels of parasitemia
- parasitemia, day 39 [9]: no detectable levels of parasitemia
- mice showing a relapse, day 43 ([9]; day 43, group of 5 mice): 2

SMILES: N=C(N)c1ccc(OCCCCCOc2ccc(C(=N)N)cc2)cc1 [Pentamidine, reference compound]
- T. brucei MetRS inhibition ([10]; up to 10 µM): no T. brucei MetRS inhibition; also recorded: does not inhibit T. brucei MetRS
- EC50 [11]: 1.5 ± 0.2 nM
- EC50 [12]: 1.1 ± 0.1 nM
- 1433 resistant EC50 / WT EC50 [12]: 0.73
